Assay results as given in ChEMBL document CHEMBL3808369, “Identification of Cyproheptadine as an Inhibitor of SET Domain Containing Lysine Methyltransferase 7/9 (Set7/9) That Regulates Estrogen-Dependent Transcription” (J Med Chem, 2016).
Activity calls are given as the source filed them. The calls are words filed in the database; no cut-off is given here.

Tests used:
[1] = target: T1, N-lysine methyltransferase KMT5A (Homo sapiens) (UniProt Q9NQR1); assay: Inhibition of Set8 (unknown origin) by AlphaELISA
T1 sequence (whole entry): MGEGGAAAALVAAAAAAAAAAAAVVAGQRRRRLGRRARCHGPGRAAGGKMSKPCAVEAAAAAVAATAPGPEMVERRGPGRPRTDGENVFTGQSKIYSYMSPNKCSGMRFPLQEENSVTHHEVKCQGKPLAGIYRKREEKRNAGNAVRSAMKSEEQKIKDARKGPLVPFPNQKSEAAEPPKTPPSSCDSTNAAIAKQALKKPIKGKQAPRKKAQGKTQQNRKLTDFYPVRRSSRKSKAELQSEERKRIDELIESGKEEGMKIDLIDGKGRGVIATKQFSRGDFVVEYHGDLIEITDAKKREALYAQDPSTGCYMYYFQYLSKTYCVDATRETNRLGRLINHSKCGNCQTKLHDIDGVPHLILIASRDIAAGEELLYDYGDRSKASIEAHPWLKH

Mus musculus = assay: Effect on body weight in Balb/c-nu/nu mouse xenografted with Fucci introduced human MCF7 cells at 20 mg/kg, ip qd administered as continuous dose for 8 days measured every 3 to 4 days until day 15; type: ADME, organism-based; details: in vivo
Outline: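 Female Balb/C-nu/nu mice, 7 weeks old, each inoculated with about 2 × 10^7 Fucci-MCF7 cells in the mammary gland. Dosing started when tumors reached about 100 mm3, 13 days after inoculation. 20 mg/kg given ip once daily, days 1–8, in saline with 10% ethanol; a vehicle group ran alongside. Caliper tumor volume (a2b)/2 and body weight were recorded every 3 or 4 days to day 15. Six mice per group, mean ± SE.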

[2] = target: T2, Histone-lysine N-methyltransferase SUV39H1 (Homo sapiens) (UniProt O43463); assay: Inhibition of Suv39h1 (unknown origin) by ELISA
T2 sequence (whole entry): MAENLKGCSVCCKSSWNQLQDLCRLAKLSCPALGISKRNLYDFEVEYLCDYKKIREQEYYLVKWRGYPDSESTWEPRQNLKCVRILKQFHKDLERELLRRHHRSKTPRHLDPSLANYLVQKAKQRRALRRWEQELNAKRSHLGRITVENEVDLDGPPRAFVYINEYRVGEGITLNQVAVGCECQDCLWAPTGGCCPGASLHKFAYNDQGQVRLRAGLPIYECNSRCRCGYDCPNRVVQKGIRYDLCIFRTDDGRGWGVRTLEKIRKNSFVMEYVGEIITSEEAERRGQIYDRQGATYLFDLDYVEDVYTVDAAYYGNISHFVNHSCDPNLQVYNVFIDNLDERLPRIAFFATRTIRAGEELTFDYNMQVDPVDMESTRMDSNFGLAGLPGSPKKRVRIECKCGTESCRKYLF

[3] = target: T3, Histone-lysine N-methyltransferase SETD7 (Homo sapiens) (UniProt Q8WTS6); assay: Inhibition of Set7/9 in human MCF7 cells assessed as half life of ERalpha at 43 uM by immunoblotting analysis in presence of cycloheximide (reference value: 15.6 +/- 1.2 hrs); type: cell-based
T3 sequence (whole entry): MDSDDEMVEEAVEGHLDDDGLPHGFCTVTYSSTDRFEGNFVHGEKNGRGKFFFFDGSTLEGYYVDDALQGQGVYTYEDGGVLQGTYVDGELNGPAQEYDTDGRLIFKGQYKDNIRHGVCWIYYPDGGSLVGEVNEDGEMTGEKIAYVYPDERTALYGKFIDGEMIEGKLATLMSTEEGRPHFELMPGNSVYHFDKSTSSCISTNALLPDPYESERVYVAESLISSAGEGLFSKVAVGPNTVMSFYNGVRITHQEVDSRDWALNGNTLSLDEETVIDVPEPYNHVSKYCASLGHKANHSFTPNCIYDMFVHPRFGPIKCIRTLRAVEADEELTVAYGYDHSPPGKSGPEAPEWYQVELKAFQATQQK
Outline: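 MCF7 cells treated with or without 43 μM drug in the presence of 1 μg/mL cycloheximide for various times. ERα immunoblotted from RIPA lysates and band intensity quantified to derive half-life. Three independent assays.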

[4] = target: T4, Histone-lysine N-methyltransferase SETD7 (Homo sapiens, UniProt Q8WTS6); assay: Inhibition of recombinant Set7/9 (unknown origin) expressed in Escherichia coli BL21 (DE3) using Ac-KRSK-MCA peptide/SAM as substrate preincubated for 1 hr followed by substrate addition measured after 15 mins by Dixon plot analysis
T4 sequence (Q8WTS6 whole entry): T3 sequence (whole entry)
Outline: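 Fluorogenic HMT kinetics used recombinant His-Set7/9 expressed in E. coli BL21(DE3) (IPTG 0.1 mM, 18 °C, 24 h) and purified on Ni2+ affinity. The methyl acceptor was Ac-KRSK-MCA and the cofactor was SAM. Ki was obtained from a Dixon plot of initial velocity versus inhibitor. Four independent assays, SD.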

- inhibition [1]: Active
- inhibition [2]: Active
- T1/2 [3]: 10.3 h
- Ki [4]: 15 µM
Compound: CN1CCC(=C2c3ccccc3C=Cc3ccccc32)CC1 [CYPROHEPTADINE]
- Activity (Mus musculus): Non-toxic
